The source of these data is ChEMBL document CHEMBL5649170, “Sustained microglial depletion with CSF1R inhibitor impairs parenchymal plaque development in an Alzheimer's disease model” (Nat Commun, 2019).

A word on the IC50: it is the concentration that gives 50% inhibition.

Series [1] relates to Mus musculus. The experiment in a line: Antialzheimer activity in 5XFAD mouse assessed as average plaque volume in somatosensory cortex at 75 ppm administered as rodent chow starting from 1.5 months and measured after 5 months by immunolabeling based confocal microscopic analysis (reference value: 871.142 to 1628.317 microm3). The format is functional. To be noted: route po, time 3.5 months, 2555 h. An outline of the steps: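 5xFAD mice fed PLX3397 at 75 ppm in AIN-76A chow from 1.5 to 5 months of age; retrosplenial and somatosensory cortex sections stained with Thio-S and immunolabeled for IBA1; confocal imaging, IBA1+ cells and plaques quantified per region; two-tailed independent t-test, n = 4–5 per group, mean ± SEM.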

In series [2] the target is T1, Macrophage colony-stimulating factor 1 receptor (Mus musculus) (UniProt P09581).
T1 sequence (whole entry): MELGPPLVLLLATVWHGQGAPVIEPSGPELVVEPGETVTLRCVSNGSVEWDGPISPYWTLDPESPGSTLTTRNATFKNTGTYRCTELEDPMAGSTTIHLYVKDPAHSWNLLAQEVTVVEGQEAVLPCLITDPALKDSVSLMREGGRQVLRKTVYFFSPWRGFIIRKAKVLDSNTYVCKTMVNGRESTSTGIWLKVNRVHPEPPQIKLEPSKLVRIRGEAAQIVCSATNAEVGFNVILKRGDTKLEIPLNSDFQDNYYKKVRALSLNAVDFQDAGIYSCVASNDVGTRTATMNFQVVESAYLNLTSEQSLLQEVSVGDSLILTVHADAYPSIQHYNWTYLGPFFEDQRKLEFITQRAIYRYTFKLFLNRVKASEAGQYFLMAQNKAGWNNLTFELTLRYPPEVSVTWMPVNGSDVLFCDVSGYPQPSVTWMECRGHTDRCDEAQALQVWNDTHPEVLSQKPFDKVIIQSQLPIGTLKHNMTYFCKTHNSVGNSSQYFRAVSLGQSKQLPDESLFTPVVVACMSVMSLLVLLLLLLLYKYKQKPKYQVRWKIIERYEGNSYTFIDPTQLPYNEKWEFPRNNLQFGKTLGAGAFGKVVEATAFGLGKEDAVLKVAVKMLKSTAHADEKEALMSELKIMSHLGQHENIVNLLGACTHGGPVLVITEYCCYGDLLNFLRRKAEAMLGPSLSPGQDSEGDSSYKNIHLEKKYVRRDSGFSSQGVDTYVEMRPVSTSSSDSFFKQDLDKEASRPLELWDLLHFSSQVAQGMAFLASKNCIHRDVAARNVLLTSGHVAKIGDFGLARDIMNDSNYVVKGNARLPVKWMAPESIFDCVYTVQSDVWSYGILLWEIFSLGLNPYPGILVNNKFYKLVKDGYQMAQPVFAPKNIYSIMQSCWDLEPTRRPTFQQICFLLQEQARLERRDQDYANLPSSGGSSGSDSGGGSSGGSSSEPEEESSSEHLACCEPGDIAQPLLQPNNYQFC
The experiment in a line: In vivo inhibition of CSF1R in 5XFAD mouse assessed as appearance of CAA in […] cortex at 600 ppm administered as rodent chow starting from 1.5 months and measured after 5 months by immunolabeling based confocal microscopic analysis. To be noted: route po, time 3.5 months.

Series [3] has as its target Calcium/calmodulin-dependent protein kinase type 1 (Homo sapiens, UniProt Q14012). The series can be described thus: Inhibition of CAMK1 (unknown origin).
In series [4] the target is Tyrosine-protein kinase FRK (Homo sapiens, UniProt P42685). The series can be described thus: Inhibition of FRK (unknown origin).
Series [5] deals with Tyrosine-protein kinase Lck (Homo sapiens, UniProt P06239). The series can be described thus: Inhibition of LCK (unknown origin).
Series [6] has as its target Serine/threonine-protein kinase MARK1 (Homo sapiens, UniProt Q9P0L2). The series can be described thus: Inhibition of MARK1 (unknown origin).
For series [7], the target named is Serine/threonine-protein kinase MARK2 (Homo sapiens, UniProt Q7KZI7). The experiment in a line: Inhibition of MARK2 (unknown origin).
Series [8] concerns the target Serine/threonine-protein kinase D1 (Homo sapiens, UniProt Q15139). The experiment in a line: Inhibition of PRKD1 (unknown origin).
A short description of series [9]: Drug concentration in mouse plasma at 300 ppm administered as rodent chow for 14 days. The format is ADME, cell-free. Conditions: route po, time 14 day.
Series [10] deals with Mus musculus. The experiment in a line: Antialzheimer activity in 5XFAD mouse assessed as number of Iba positive cells per FOV in somatosensory cortex at 1200 ppm administered as rodent chow starting from 1.5 months and measured after 4 months (reference value: 192 to 604). The format is functional. Conditions: route po, time 2.5 months, 1825 h.
Series [11] concerns Mus musculus. The experiment in a line: Antialzheimer activity in wildtype mouse assessed as number of Iba positive cells per FOV in thalamus at 1200 ppm administered as rodent chow starting from 1.5 months and measured after 4 months (reference value: 232 to 320). Type of series: functional. To be noted: route po, time 2.5 months, 1825 h.
Series [12] concerns Mus musculus. The series can be described thus: Antialzheimer activity in 5XFAD mouse assessed as time in platform zone at 1200 ppm administered as rodent chow for 10 to 24 weeks by Morris water maze test (reference value: 0 to 27 sec). The format is functional. Conditions: route po, time 10-24 weeks. An outline of the steps:
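Morris water maze: a circular pool was filled with opaque water (white paint added), and mice were given four trials per acquisition day. Twenty-four hours after the last acquisition day, the platform was removed for a 60 s probe trial. Mice had been on 1200 ppm PLX5622 or control chow for 10 or 24 weeks from 1.5 months of age.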

Series [13] can be described thus: Toxicity in wildtype mouse assessed as total number of arm entries at 1200 ppm administered as rodent chow for 10 to 24 weeks by Y-maze test (reference value: 14 to 35). Conditions: in vivo, po, time 10-24 weeks.
The test system of series [14] is Mus musculus. The series can be described thus: Antialzheimer activity in 5XFAD mouse assessed as average plaque volume in somatosensory cortex at 1200 ppm administered as rodent chow starting from 1.5 months and measured after 7 months by Thio-S staining based confocal microscopic analysis (reference value: 711.144 to 2878.724 microm3). Type of series: functional. Conditions: route po, time 5.5 months, 4015 h.

Series [15] has as its system Mus musculus. The series can be described thus: Antialzheimer activity in 5XFAD mouse assessed as amyloidbeta40 level in detergent soluble cortex fraction measured per microgram protein at 1200 ppm administered as rodent chow starting from 1.5 months and measured after 4 months by ELISA (reference value: 0 to 0.089 pg). The format is functional. Conditions: route po, time 2.5 months, 1825 h. An outline of the steps:
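PLX5622 at 1200 ppm in chow given to 5xFAD mice from 1.5 months to 4 or 7 months of age; cortex and thalamus homogenized in TPER (detergent-soluble), pellets re-homogenized in 70% formic acid and spun 100,000 g, 1 h, 4 °C (insoluble); protein by Bradford/Lowry; Aβ species measured by Meso Scale electrochemiluminescence immunoassay, normalized to protein; n = 7–8 per group at 7 months.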

In series [16] the test system is Mus musculus. The series can be described thus: Effect on APP processing pathway in wildtype mouse assessed as C-terminal PS1 protein signal intensity in cortex at 1200 ppm administered as rodent starting from 1.5 months and measured after 7 months (reference value: 5.248 to 133.048 %). Type of series: functional. To be noted: route po, time 5.5 months, 4015 h.

A short description of series [17]: Effect on Itgax gene expression in 5XFAD mouse thalamus at 1200 ppm administered as rodent chow starting from 1.5 months and measured after 7 months by RNA-Seq analysis (reference value: 1.842 to 2.823 RPKM). To be noted: route po, time 5.5 months, 4015 h. The format is functional.
Series [18] relates to Mus musculus. The experiment in a line: Antialzheimer activity in 5XFAD mouse assessed as reduction in plaque formation by measuring average plaque volume in somatosensory cortex at 1200 ppm administered as rodent chow starting from 1.5 months and measured after 4 months by immunolabeling based confocal microscopic analysis. The format is functional. Conditions: route po, time 2.5 months, 1825 h.

The source made the active and inactive calls. The calls are words filed in the database; no cut-off is given here.

Sequence of Serine/threonine-protein kinase MARK1 (Q9P0L2 whole entry): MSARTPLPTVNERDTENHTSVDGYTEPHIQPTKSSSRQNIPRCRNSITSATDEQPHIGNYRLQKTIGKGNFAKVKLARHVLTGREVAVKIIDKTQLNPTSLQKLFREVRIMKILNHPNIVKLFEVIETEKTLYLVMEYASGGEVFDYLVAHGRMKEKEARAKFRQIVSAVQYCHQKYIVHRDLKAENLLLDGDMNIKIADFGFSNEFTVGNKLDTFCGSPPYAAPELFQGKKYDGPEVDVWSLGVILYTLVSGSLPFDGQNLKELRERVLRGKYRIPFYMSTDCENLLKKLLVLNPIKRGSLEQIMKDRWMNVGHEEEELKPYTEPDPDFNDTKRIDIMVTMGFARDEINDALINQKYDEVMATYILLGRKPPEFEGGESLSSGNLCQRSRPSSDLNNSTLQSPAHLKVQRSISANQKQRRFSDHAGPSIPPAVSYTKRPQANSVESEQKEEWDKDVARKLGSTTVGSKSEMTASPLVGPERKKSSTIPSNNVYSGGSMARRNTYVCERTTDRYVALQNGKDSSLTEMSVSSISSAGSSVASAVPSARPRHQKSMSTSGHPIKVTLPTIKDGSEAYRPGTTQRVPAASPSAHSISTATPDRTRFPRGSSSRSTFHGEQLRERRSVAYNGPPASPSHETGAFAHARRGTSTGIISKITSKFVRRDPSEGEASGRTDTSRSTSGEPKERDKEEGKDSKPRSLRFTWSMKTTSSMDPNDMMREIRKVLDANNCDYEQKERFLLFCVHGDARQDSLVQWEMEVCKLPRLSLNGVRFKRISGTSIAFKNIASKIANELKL
Sequence of Calcium/calmodulin-dependent protein kinase type 1 (Q14012 whole entry): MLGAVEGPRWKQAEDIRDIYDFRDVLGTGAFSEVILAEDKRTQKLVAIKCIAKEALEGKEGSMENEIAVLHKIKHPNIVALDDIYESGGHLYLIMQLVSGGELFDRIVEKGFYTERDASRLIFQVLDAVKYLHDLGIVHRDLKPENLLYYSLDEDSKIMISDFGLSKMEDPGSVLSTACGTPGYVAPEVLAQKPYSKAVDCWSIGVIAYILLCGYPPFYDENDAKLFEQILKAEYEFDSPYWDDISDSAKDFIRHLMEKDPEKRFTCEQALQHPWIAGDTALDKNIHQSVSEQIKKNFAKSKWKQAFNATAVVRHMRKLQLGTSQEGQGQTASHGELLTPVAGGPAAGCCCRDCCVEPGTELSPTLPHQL
Sequence of Tyrosine-protein kinase Lck (P06239 whole entry): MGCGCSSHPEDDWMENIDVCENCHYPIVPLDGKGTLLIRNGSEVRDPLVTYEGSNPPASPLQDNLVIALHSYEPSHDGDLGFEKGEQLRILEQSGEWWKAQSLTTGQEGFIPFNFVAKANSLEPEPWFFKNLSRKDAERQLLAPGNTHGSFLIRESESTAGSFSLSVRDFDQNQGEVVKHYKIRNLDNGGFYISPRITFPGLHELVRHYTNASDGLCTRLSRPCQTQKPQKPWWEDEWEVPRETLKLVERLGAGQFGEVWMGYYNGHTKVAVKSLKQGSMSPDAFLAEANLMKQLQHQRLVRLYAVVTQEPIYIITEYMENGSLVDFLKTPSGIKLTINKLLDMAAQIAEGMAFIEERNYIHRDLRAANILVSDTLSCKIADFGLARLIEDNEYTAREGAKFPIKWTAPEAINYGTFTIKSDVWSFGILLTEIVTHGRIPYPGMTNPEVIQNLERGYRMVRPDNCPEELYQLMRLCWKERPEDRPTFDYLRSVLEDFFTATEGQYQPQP
Sequence of Serine/threonine-protein kinase MARK2 (Q7KZI7 whole entry): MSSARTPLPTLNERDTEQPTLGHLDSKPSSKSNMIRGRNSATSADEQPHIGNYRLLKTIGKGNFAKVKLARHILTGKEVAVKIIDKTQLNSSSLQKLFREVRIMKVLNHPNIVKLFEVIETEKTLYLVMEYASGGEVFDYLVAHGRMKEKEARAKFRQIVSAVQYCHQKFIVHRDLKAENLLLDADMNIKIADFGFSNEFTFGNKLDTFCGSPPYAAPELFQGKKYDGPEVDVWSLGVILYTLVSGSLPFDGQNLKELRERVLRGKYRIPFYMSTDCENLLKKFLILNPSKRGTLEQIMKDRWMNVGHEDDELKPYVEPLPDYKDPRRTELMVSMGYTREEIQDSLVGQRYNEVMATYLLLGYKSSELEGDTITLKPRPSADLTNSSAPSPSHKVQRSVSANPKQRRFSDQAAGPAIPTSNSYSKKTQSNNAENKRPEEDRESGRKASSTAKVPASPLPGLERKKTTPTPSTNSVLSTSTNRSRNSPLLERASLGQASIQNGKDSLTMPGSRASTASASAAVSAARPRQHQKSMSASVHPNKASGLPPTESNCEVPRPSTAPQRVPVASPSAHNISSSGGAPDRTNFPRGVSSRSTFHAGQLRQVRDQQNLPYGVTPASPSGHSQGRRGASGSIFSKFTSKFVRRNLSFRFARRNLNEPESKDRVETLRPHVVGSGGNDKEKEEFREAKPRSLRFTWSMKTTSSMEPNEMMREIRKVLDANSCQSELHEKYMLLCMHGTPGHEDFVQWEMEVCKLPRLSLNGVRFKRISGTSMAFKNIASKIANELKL
Sequence of Serine/threonine-protein kinase D1 (Q15139 whole entry): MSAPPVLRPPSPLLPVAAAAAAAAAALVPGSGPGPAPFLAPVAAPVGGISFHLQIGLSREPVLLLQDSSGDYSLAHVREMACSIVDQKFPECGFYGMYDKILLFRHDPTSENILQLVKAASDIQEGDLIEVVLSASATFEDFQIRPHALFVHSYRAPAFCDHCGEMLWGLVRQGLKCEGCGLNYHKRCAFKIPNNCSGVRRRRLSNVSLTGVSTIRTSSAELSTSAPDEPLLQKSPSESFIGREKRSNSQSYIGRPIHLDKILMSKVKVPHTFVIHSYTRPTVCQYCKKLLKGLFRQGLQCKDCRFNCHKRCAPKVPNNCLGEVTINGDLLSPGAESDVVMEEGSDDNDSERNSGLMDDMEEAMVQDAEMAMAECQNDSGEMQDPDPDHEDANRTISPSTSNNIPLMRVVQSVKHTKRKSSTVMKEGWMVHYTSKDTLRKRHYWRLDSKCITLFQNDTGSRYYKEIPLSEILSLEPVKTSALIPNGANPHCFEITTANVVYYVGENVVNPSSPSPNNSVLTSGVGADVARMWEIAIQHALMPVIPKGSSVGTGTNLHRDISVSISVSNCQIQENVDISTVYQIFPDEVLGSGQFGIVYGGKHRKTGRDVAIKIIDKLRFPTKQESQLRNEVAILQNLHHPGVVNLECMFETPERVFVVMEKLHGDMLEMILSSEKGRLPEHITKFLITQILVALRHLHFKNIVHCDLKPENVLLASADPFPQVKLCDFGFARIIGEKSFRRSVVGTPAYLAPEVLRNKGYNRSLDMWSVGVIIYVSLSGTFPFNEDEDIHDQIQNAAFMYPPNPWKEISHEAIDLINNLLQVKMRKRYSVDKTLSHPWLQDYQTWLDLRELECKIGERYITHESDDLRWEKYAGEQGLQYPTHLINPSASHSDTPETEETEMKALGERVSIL
Sequence of Tyrosine-protein kinase FRK (P42685 whole entry): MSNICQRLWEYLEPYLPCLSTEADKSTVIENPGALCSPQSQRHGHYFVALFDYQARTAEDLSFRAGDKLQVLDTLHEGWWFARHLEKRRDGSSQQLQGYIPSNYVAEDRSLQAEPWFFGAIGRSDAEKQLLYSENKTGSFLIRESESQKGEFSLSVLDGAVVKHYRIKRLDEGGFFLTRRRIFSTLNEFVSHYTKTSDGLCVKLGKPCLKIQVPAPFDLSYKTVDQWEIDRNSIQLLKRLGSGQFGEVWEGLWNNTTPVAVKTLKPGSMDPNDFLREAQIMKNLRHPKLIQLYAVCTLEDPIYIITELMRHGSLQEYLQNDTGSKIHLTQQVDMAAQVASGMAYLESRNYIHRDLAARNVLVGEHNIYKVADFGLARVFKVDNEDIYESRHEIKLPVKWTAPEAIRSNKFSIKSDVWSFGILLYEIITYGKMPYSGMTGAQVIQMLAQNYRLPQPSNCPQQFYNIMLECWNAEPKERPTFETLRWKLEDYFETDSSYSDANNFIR

For the compound `FC(F)(F)c1ccc(CNc2ccc(Cc3c[nH]c4ncc(Cl)cc34)cn2)cn1` [PEXIDARTINIB], the Activity in series [1] is 628.64 um3. In addition, in series [2], the inhibition result was “Active”.

For the compound `COc1ncc(F)cc1CNc1ccc(Cc2c[nH]c3ncc(C)cc23)c(F)n1` [PLX-5622], the IC50 in series [3], in series [4], in series [5], in [6], in series [7] and in series [8] was greater than 1000 nM in each case. In series [9], this compound yielded a concentration at 336 h of 4340 ng/mL. The Activity is reported as 0 in series [10]; 0 in [11]; 14 in [13]; 66.975 um3 in series [14]; 0 pg in series [15]; 15.313% in series [16]. Moreover, the values for the Activity in [17] and in [18] were 0.043 RPKM and 1533.351 um3, respectively. Further, the Time in [12] amounted to 0 s.
